{"source": "paper PMC4177335", "about": "(ChemMedChem, 2014)", "key": {"[1]": {"system": "chloroquine-sensitive and chloroquine-resistant parasites", "conditions": "ref [13]; cited from earlier work"}, "[2]": {"conditions": "cited from earlier work"}, "histone H3K9me3 [3]": {"system": "histone H3K9me3", "conditions": "ref [13]; cited from earlier work"}, "histone H3K4me3 [4]": {"system": "histone H3K4me3", "conditions": "ref [13]; cited from earlier work"}, "[5]": {"conditions": "microsomes, cited from earlier work"}, "[6]": {"system": "highly synchronized P. falciparum parasites", "conditions": "throughout the intraerythrocytic life cycle; ref [13]; cited from earlier work"}, "histone H3K4me3 [7]": {"system": "histone H3K4me3", "assay": "Parasite histone methylation analysis", "assay_type": "cell-based, P. falciparum 3D7", "conditions": "5-fold IC50, 12 hours, relative to DMSO control", "procedure,_shortened": "(§1)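 3D7 cultures were exposed for 12 h to test compound, chloroquine or DMSO vehicle. Infected blood was saponin-treated (0.15% in PBS) to remove red cells, and freed parasites were lysed by bath sonication in 2% SDS for Western blot. Trimethyl-specific bands were quantified by densitometry, normalized to core histone H3 signal and expressed relative to DMSO-treated parasites.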"}, "[8]": {"conditions": "ref [21]; cited from earlier work"}, "HepG2 cells [9]": {"system": "HepG2 cells", "conditions": "Table 5; ref [21]; cited from earlier work"}, "[10]": {"system": "P. falciparum 3D7 strain parasites", "assay": "In vitro P. falciparum growth and proliferation assay", "assay_type": "cell-based, Plasmodium falciparum", "conditions": "for IC50: read-out: Pf3D7 IC50; for fold reduction in Pf3D7 activity: versus the comparator analogue named in the sentence"}, "[11]": {"conditions": "cited from earlier work", "remark": "listed apart in the source"}, "HepG2 cells [12]": {"system": "HepG2 cells", "assay": "In vitro cytotoxicity assay", "assay_type": "cell-based, human", "conditions": "for HepG2/Pf3D7: ratio HepG2 IC50 / Pf3D7 IC50; for IC50: read-out: HepG2 IC50"}, "histone H3K9me3 [13]": {"system": "histone H3K9me3", "assay": "Parasite histone methylation analysis", "assay_type": "cell-based, P. falciparum 3D7", "conditions": "5-fold IC50, 12 hours, relative to DMSO control", "procedure,_shortened": "as §1"}, "[14]": {"conditions": "Plasmodium falciparum, 3D7, 72 h"}, "[15]": {"conditions": "P. falciparum 3D7 strain, three-day SYBR Green I assay"}, "[16]": {"conditions": "HepG2 cells, three days, CellTiterBlue"}}, "note": "Entries after “also recorded” stand apart in the source; their conditions may differ. Where two headings read alike, the source gives them in different places.", "data": [{"compound": "COc1cc2nc(N3CCCN(C)CC3)nc(NC3CCN(Cc4ccccc4)CC3)c2cc1OC", "note": "[Compound 1, (1-Benzyl-4-piperidyl)[6,7-dimethoxy-2-(4-methyl-1,4-diazepin-1-yl)-4-quinazolinyl]amine]", "values": [{"measurement": "potency against chloroquine-sensitive versus chloroquine-resistant parasites", "setting": "[1]", "result": "equally potent"}, {"measurement": "solubility pH 2", "setting": "[2]; pH 2", "result": ">100", "unit": "μg/ml"}, {"measurement": "solubility pH 6.5", "setting": "[2]; pH 6.5", "result": ">100", "unit": "μg/ml"}, {"measurement": "H3K9me3 levels of the parasite", "setting": "histone H3K9me3 [3]", "result": "decrease"}, {"measurement": "H3K4me3 levels of the parasite", "setting": "histone H3K4me3 [4]", "result": "decrease; also recorded: reduced"}, {"measurement": "rat microsome t1/2", "setting": "[5]", "result": 0.883, "unit": "h"}, {"measurement": "in vitro CLint", "setting": "[5]; rat", "result": 33, "unit": "μl/min/mg protein"}, {"measurement": "killing phenotype", "setting": "[6]", "result": "fast killing phenotype"}, {"measurement": "H3K4me3 levels in treated parasites", "setting": "histone H3K4me3 [7]", "result": "decreased"}, {"measurement": "rat plasma t1/2", "setting": "[8]", "result": ">4", "unit": "h"}, {"measurement": "HepG2/3D7", "setting": "HepG2 cells [9]", "result": 110.6}, {"measurement": "IC50", "setting": "[10]; [14]", "result": 43.4, "unit": "nM"}, {"measurement": "logD pH 3", "setting": "[11]; pH 3", "result": 0.5}, {"measurement": "logD pH 7.4", "setting": "[11]; pH 7.4", "result": 5}, {"measurement": "HepG2/Pf3D7", "setting": "HepG2 cells [12]", "result": 110.6}, {"measurement": "H3K9me3 levels in treated parasites", "setting": "histone H3K9me3 [13]", "result": "decreased"}]}, {"compound": "COc1cc2nc(N3C=CC=CC=C3)nc(NC3CCN(Cc4ccccc4)CC3)c2cc1OC", "note": "[Compound 4, (1-Benzyl-4-piperidyl)[2-(1-azepinyl)-6,7-dimethoxy-4-quinazolinyl]amine]", "values": [{"measurement": "Pf3D7 activity (in words)", "setting": "[10]; P. falciparum 3D7 strain", "result": "comparable to 1"}, {"measurement": "IC50", "setting": "[10]; [14]", "result": 29.1, "unit": "nM"}]}, {"compound": "COc1cc2nc(N3CCN(C)CC3)nc(NC(C)C)c2cc1OC", "note": "[Compound 51, (Isopropyl)[6,7-dimethoxy-2-(4-methyl-1-piperazinyl)-4-quinazolinyl]amine]", "values": [{"measurement": "IC50", "setting": "[10]; [14]", "result": "> 300", "unit": "nM"}, {"measurement": "fold reduction in Pf3D7 activity", "setting": "[10]", "result": "7-17 fold"}]}, {"compound": "COc1cc2nc(N3CCCN(C)CC3)nc(N(C)C3CCN(Cc4ccccc4)CC3)c2cc1OC", "note": "[Compound 60, (1-Benzyl-4-piperidyl)-N-methyl[6,7-dimethoxy-2-(4-methyl-1,4-diazepin-1-yl)-4-quinazolinyl]amine]", "values": [{"measurement": "IC50", "setting": "[10]; [15]", "result": 159, "unit": "nM"}, {"measurement": "fold reduction in Pf3D7 activity", "setting": "[10]", "result": "10-20 fold"}, {"measurement": "HepG2/Pf3D7", "setting": "HepG2 cells [12]", "result": 37.9}, {"measurement": "IC50", "setting": "HepG2 cells [12]; [16]", "result": 6000, "unit": "nM"}]}, {"compound": "COc1cc2nc(N3CCCCC3)nc(N(C)C3CCN(Cc4ccccc4)CC3)c2cc1OC", "note": "[Compound 61, (1-Benzyl-4-piperidyl)-N-methyl(6,7-dimethoxy-2-piperidino-4-quinazolinyl)amine]", "values": [{"measurement": "IC50", "setting": "[10]; [14]", "result": 495, "unit": "nM"}, {"measurement": "fold reduction in Pf3D7 activity", "setting": "[10]", "result": "10-20 fold"}, {"measurement": "IC50", "setting": "HepG2 cells [12]; Homo sapiens, HepG2, 72 h", "result": 8100, "unit": "nM"}, {"measurement": "HepG2/Pf3D7", "setting": "HepG2 cells [12]", "result": 16.4}]}, {"compound": "COc1cc2nc(N3C=CC=CC=C3)nc(N(C)C3CCN(Cc4ccccc4)CC3)c2cc1OC", "note": "[Compound 62, (1-Benzyl-4-piperidyl)-N-methyl[2-(1-azepinyl)-6,7-dimethoxy-4-quinazolinyl]amine]", "values": [{"measurement": "IC50", "setting": "[10]; [14]", "result": 400, "unit": "nM"}, {"measurement": "fold reduction in Pf3D7 activity", "setting": "[10]", "result": "10-20 fold"}, {"measurement": "IC50", "setting": "HepG2 cells [12]; Homo sapiens, HepG2, 72 h", "result": 5400, "unit": "nM"}, {"measurement": "HepG2/Pf3D7", "setting": "HepG2 cells [12]", "result": 13.6}]}, {"compound": "COc1cc2nc(N3CCN(c4ccccn4)CC3)nc(N(C)C3CCN(Cc4ccccc4)CC3)c2cc1OC", "note": "[Compound 63, (1-Benzyl-4-piperidyl)-N-methyl{6,7-dimethoxy-2-[4-(2-pyridyl)-1-piperazinyl]-4-quinazolinyl}amine]", "values": [{"measurement": "IC50", "setting": "[10]; [14]", "result": 472, "unit": "nM"}, {"measurement": "fold reduction in Pf3D7 activity", "setting": "[10]", "result": "10-20 fold"}, {"measurement": "IC50", "setting": "HepG2 cells [12]; Homo sapiens, HepG2, 72 h", "result": 9600, "unit": "nM"}, {"measurement": "HepG2/Pf3D7", "setting": "HepG2 cells [12]", "result": 20.4}]}, {"compound": "COc1cc2nc(N3CCCN(C)CC3)nc(OC3CCN(Cc4ccccc4)CC3)c2cc1OC", "note": "[Compound 65, 4-(1-Benzyl-4-piperidyloxy)-6,7-dimethoxy-2-(4-methyl-1,4-diazepin-1-yl)quinazoline]", "values": [{"measurement": "IC50", "setting": "[10]; [15]", "result": 1460, "unit": "nM"}, {"measurement": "HepG2/Pf3D7", "setting": "HepG2 cells [12]", "result": 5.4}, {"measurement": "IC50", "setting": "HepG2 cells [12]; [16]", "result": 7900, "unit": "nM"}]}, {"compound": "COc1cc2nc(N3CCN(c4ccccn4)CC3)nc(OC3CCN(Cc4ccccc4)CC3)c2cc1OC", "note": "[Compound 66, 4-(1-Benzyl-4-piperidyloxy)-6,7-dimethoxy-2-[4-(2-pyridyl)-1-piperazinyl]quinazoline]", "values": [{"measurement": "IC50", "setting": "[10]; [14]", "result": 2060, "unit": "nM"}, {"measurement": "IC50", "setting": "HepG2 cells [12]; Homo sapiens, HepG2, 72 h", "result": 15700, "unit": "nM"}, {"measurement": "HepG2/Pf3D7", "setting": "HepG2 cells [12]", "result": 7.7}]}, {"compound": "CN1CCCN(c2nc(NC3CCN(Cc4ccccc4)CC3)c3ccccc3n2)CC1", "note": "[Compound 73, (1-Benzyl-4-piperidyl)[2-(4-methyl-1,4-diazepin-1-yl)-4-quinazolinyl]amine]", "values": [{"measurement": "IC50", "setting": "[10]; [15]", "result": 101, "unit": "nM"}, {"measurement": "HepG2/Pf3D7", "setting": "HepG2 cells [12]", "result": 69.6}, {"measurement": "IC50", "setting": "HepG2 cells [12]; [16]", "result": 7000, "unit": "nM"}]}, {"compound": "c1ccc(CN2CCC(Nc3nc(N4CCCCC4)nc4ccccc34)CC2)cc1", "note": "[Compound 74, (1-Benzyl-4-piperidyl)(2-piperidino-4-quinazolinyl)amine]", "values": [{"measurement": "IC50", "setting": "[10]; [14]", "result": 385, "unit": "nM"}]}, {"compound": "CCN(CC)CCCC(C)Nc1ccnc2cc(Cl)ccc12", "note": "(stereo not drawn) [chloroquine]", "values": [{"measurement": "H3K4me3 levels in treated parasites", "setting": "histone H3K4me3 [7]", "result": "slight decrease"}, {"measurement": "H3K9me3 levels in treated parasites", "setting": "histone H3K9me3 [13]", "result": "slight increase"}]}, {"compound": "(1-Benzyl-4-piperidyl){6,7-dimethoxy-2-[4-(2-pyridyl)-1-piperazinyl]-4-quinazolinyl}amine [Compound 75]", "values": [{"measurement": "IC50", "setting": "[10]; [15]", "result": 354, "unit": "nM"}, {"measurement": "HepG2/Pf3D7", "setting": "HepG2 cells [12]", "result": 14.2}, {"measurement": "IC50", "setting": "HepG2 cells [12]; [16]", "result": 5000, "unit": "nM"}]}]}
